Assay [1] has as its system Hepatitis C virus. In words: Antiviral activity against HCV genotype 1b harboring D168A mutant infected in human Huh7 cells incubated for 96 hrs by luciferase assay. It counts as functional, organism-based, Hepacivirus hominis. The note with it: subtype 1b, Huh-7, 96 h. In outline:
(§1)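 Con1 (GT-1b) luciferase reporter replicon carrying the H77 (GT-1a) NS3 protease region, with the mutation introduced by megaprimer site-directed mutagenesis. Cured Huh7 cells were grown in DMEM with 10% heat-inactivated FBS and 0.1 mM non-essential amino acids, electroporated with replicon RNA transcripts, and kept with serially diluted inhibitor. EC50 was taken directly from the inhibition curves.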

Assay [2] concerns the target T1, Hepatitis C virus serine protease, NS3/NS4A (Hepatitis C virus, UniProt A3EZI9+D2K2A8). In words: Inhibition of HCV GT-1a NS3/4a protease using Ac-DE-D(Edans)-EE-Abu-c-[COO]-AS-K(Dabcy1)-NH2 preincubated for 1 hr followed by substrate addition. It counts as protein complex, Hepatitis C virus subtype 1a.
Assay [3] relates to Hepatitis C virus. The experiment in a line: Antiviral activity against HCV genotype 1b infected in human Huh7 cells incubated for 96 hrs by luciferase assay. It counts as functional, organism-based, Hepacivirus hominis. The note with it: Huh-7, 96 h. In short, it runs like this: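 Con1 (GT-1b) luciferase reporter replicon carrying the H77 (GT-1a) NS3 protease region, either WT or with A156T or D168A introduced by megaprimer mutagenesis. Cured Huh7 cells grown in DMEM with 10% heat-inactivated FBS and 0.1 mM non-essential amino acids. Cells electroporated with replicon RNA and kept with serially diluted inhibitor.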

The subject of assay [4] is Hepatitis C virus. In words: Antiviral activity against HCV genotype 1b harboring A156T mutant infected in human Huh7 cells incubated for 96 hrs by luciferase assay. It counts as functional, organism-based, Hepacivirus hominis. The note with it: subtype 1b, Huh-7, 96 h. In outline:
as §1

The target in assay [5] is T1, Hepatitis C virus serine protease, NS3/NS4A. In words: Inhibition of HCV GT-3a NS3/4a protease using Ac-DE-D(Edans)-EE-Abu-c-[COO]-AS-K(Dabcy1)-NH2 preincubated for 1 hr followed by substrate addition. It counts as protein-complex assay, Hepatitis C virus subtype 3a.

pEC50, pKi: −log10 of the molar value.

Turning to `CCC1(OC(=O)N[C@H]2CCCCC/C=C/[C@@H]3C[C@@]3(C(=O)NS(=O)(=O)C3(C)CC3)NC(=O)[C@@H]3C[C@@H](Oc4nc5cc(OC)ccc5nc4C)CN3C2=O)CCCC1`, the pEC50 with Hepatitis C virus [1] is 8.33; with Hepatitis C virus [3], 8.80; in the assay with Hepatitis C virus [4] it was 8.08. Moreover, the pKi in assay [2] is 8.89.
Turning to `COc1ccc2nc(O[C@@H]3C[C@H]4C(=O)N[C@]5(C(=O)NS(=O)(=O)C6(C)CC6)C[C@H]5/C=C/CCCCC[C@H](NC(=O)OCC5(C)CC5)C(=O)N4C3)c(C(F)(F)F)nc2c1`, the figures for the pEC50 with Hepatitis C virus [1], in the assay on Hepatitis C virus [3] and in the assay with Hepatitis C virus [4] were 8.08, 8.24 and 7.39, respectively. Moreover, the pKi in assay [2] is 8.54.
In the case of `COc1ccc2nc(C)c(O[C@@H]3C[C@H]4C(=O)N[C@]5(C(=O)NS(=O)(=O)C6(C)CC6)C[C@H]5/C=C/CCCCC[C@H](NC(=O)OC5(C)CC5)C(=O)N4C3)nc2c1`, the values for the pEC50 in the assay on Hepatitis C virus [1], with Hepatitis C virus [3] and in the assay on Hepatitis C virus [4] were 8.46, 9.52 and 7.92, respectively. Also, in assay [2], the pKi was 8.36.
For the compound `COc1ccc2nc(C)c(O[C@@H]3C[C@H]4C(=O)N[C@]5(C(=O)NS(=O)(=O)C6(C)CC6)C[C@H]5/C=C/CCCCC[C@H](NC(=O)O[C@H](C)C(C)C)C(=O)N4C3)nc2c1`, the pEC50 in the assay with Hepatitis C virus [1] is 8.72; with Hepatitis C virus [3], 9.52; in the assay on Hepatitis C virus [4], 8.11. This compound also gave a pKi in assay [2] of 8.82.
As to `COc1ccc2nc(O[C@@H]3C[C@H]4C(=O)N[C@]5(C(=O)NS(=O)(=O)C6(C)CC6)C[C@H]5/C=C/CCCCC[C@H](NC(=O)OC5C[C@@H]6C[C@@H]6C5)C(=O)N4C3)c(C(F)(F)F)nc2c1` (stereo not given in full), the pKi in assay [5] is 6.77; in assay [2] it was 9.70. For the same compound, the pEC50 in the assay with Hepatitis C virus [1] was 8.68; with Hepatitis C virus [4], 7.15.
`COc1ccc2nc(O[C@@H]3C[C@H]4C(=O)N[C@]5(C(=O)NS(=O)(=O)C6(C)CC6)C[C@H]5/C=C/CCCCC[C@H](NC(=O)OC5(C)CC5)C(=O)N4C3)c(C(F)(F)F)nc2c1`: the values for the pEC50 in the assay with Hepatitis C virus [1], in the assay with Hepatitis C virus [3] and in the assay on Hepatitis C virus [4] were 7.85, 8.24 and 7.00, respectively. In assay [2], the pKi is 7.96.
For the compound `COc1ccc2nc(C)c(O[C@@H]3C[C@H]4C(=O)N[C@]5(C(=O)NS(=O)(=O)C6(C)CC6)C[C@H]5/C=C/CCCCC[C@H](NC(=O)OC5CC(F)(F)C5)C(=O)N4C3)nc2c1`, the pEC50 was 8.39 with Hepatitis C virus [1], 9.22 with Hepatitis C virus [3] and 8.28 with Hepatitis C virus [4]. The same compound had a pKi in assay [2] of 9.22.
For the compound `COc1ccc2nc(C)c(O[C@@H]3C[C@H]4C(=O)N[C@]5(C(=O)NS(=O)(=O)C6(C)CC6)C[C@H]5/C=C/CCCCC[C@H](NC(=O)OC5(C)CCCC5)C(=O)N4C3)nc2c1`, the pKi in assay [5] is 6.82; in assay [2], 8.74. Moreover, the pEC50 was 8.33 with Hepatitis C virus [1], 8.43 in the assay with Hepatitis C virus [3] and 7.31 in the assay with Hepatitis C virus [4].
`COc1ccc2nc(O[C@@H]3C[C@H]4C(=O)N[C@]5(C(=O)NS(=O)(=O)C6(C)CC6)C[C@H]5/C=C/CCCCC[C@H](NC(=O)O[C@H](C)C5CC5)C(=O)N4C3)c(C(F)(F)F)nc2c1`: the pEC50 is 7.72 in the assay with Hepatitis C virus [1], 8.59 in the assay on Hepatitis C virus [3] and 7.36 in the assay with Hepatitis C virus [4]. The compound further showed a pKi in assay [2] of 7.92.
For `COc1ccc2nc(O[C@@H]3C[C@H]4C(=O)N[C@]5(C(=O)NS(=O)(=O)C6(C)CC6)C[C@H]5/C=C/CCCCC[C@H](NC(=O)OCC(C)(C)C)C(=O)N4C3)c(C(F)(F)F)nc2c1`, in that order: 7.85, 8.31, 6.80 and 8.54.
In assay [2], `COc1ccc2nc(C)c(O[C@@H]3C[C@H]4C(=O)N[C@]5(C(=O)NS(=O)(=O)C6(C)CC6)C[C@H]5/C=C/CCCCC[C@H](NC(=O)OC(C)C)C(=O)N4C3)nc2c1` showed a pKi of 8.68.
On to `COc1ccc2nc(C)c(O[C@@H]3C[C@H]4C(=O)N[C@]5(C(=O)NS(=O)(=O)C6(C)CC6)C[C@H]5/C=C/CCCCC[C@H](NC(=O)OC5CCCC5)C(=O)N4C3)nc2c1`, for which the pKi is 6.92 in assay [5] and 8.96 in assay [2]. The pEC50 was 8.72 in the assay with Hepatitis C virus [1] and 10.00 in the assay with Hepatitis C virus [3].
Consider `COc1ccc2nc(C)c(O[C@@H]3C[C@H]4C(=O)N[C@]5(C(=O)NS(=O)(=O)C6(C)CC6)C[C@H]5/C=C/CCCCC[C@H](NC(=O)OC5CCCCC5)C(=O)N4C3)nc2c1`, for which the pKi in assay [5] was 6.84; in assay [2] it was 9.05. The pEC50 is 8.52 in the assay on Hepatitis C virus [1], 9.70 in the assay on Hepatitis C virus [3] and 8.17 in the assay on Hepatitis C virus [4].
For `COc1ccc2nc(C)c(O[C@@H]3C[C@H]4C(=O)N[C@]5(C(=O)NS(=O)(=O)C6(C)CC6)C[C@H]5/C=C/CCCCC[C@H](NC(=O)OC5(C)CCC5)C(=O)N4C3)nc2c1`, the pEC50 with Hepatitis C virus [1] was 8.47; with Hepatitis C virus [3] it was 9.30; in the assay with Hepatitis C virus [4], 8.38. Also, the pKi in assay [2] is 8.85.
For `COc1ccc2nc(C)c(O[C@@H]3C[C@H]4C(=O)N[C@]5(C(=O)NS(=O)(=O)C6(C)CC6)C[C@H]5/C=C/CCCCC[C@H](NC(=O)O[C@@H](C)C(F)(F)F)C(=O)N4C3)nc2c1`, the pKi in assay [2] is 9.15. Further, the pEC50 in the assay with Hepatitis C virus [3] was 9.10; with Hepatitis C virus [4], 8.09.
In the case of `COc1ccc2nc(C)c(O[C@@H]3C[C@H]4C(=O)N[C@]5(C(=O)NS(=O)(=O)C6(C)CC6)C[C@H]5/C=C/CCCCC[C@H](NC(=O)O[C@@H](C)C(C)C)C(=O)N4C3)nc2c1`, the pEC50 is 8.44 in the assay with Hepatitis C virus [1], 9.22 with Hepatitis C virus [3] and 8.15 in the assay on Hepatitis C virus [4]. This compound gave a pKi in assay [2] of 8.72.
The corresponding values for `COc1ccc2nc(O[C@@H]3C[C@H]4C(=O)N[C@]5(C(=O)NS(=O)(=O)C6(C)CC6)C[C@H]5/C=C/CCCCC[C@H](NC(=O)O[C@@H]5CCC[C@H]5F)C(=O)N4C3)c(C(F)(F)F)nc2c1` are 8.64, 9.70, 7.46 and 8.10.
For `COc1ccc2nc(C)c(O[C@@H]3C[C@H]4C(=O)N[C@]5(C(=O)NS(=O)(=O)C6(C)CC6)C[C@H]5/C=C/CCCCC[C@H](NC(=O)O[C@@H](C)C5CC5)C(=O)N4C3)nc2c1`, in that order: 8.00, 8.28, 6.89 and 8.74.
For `COc1ccc2nc(O[C@@H]3C[C@H]4C(=O)N[C@]5(C(=O)NS(=O)(=O)C6(C)CC6)C[C@H]5/C=C/CCCCC[C@H](NC(=O)OCC5(C(F)(F)F)CC5)C(=O)N4C3)c(C(F)(F)F)nc2c1`, in that order: 8.34, 8.92, 7.37 and 8.46.
Regarding `CCc1nc2ccc(OC)cc2nc1O[C@@H]1C[C@H]2C(=O)N[C@]3(C(=O)NS(=O)(=O)C4CC4)C[C@H]3/C=C/CCCCC[C@H](NC(=O)OC(C)(C)C)C(=O)N2C1`, in the assay with Hepatitis C virus [1], the pEC50 is 8.20.
Regarding `COc1ccc2nc(C)c(O[C@@H]3C[C@H]4C(=O)N[C@]5(C(=O)NS(=O)(=O)C6(C)CC6)C[C@H]5/C=C/CCCCC[C@H](NC(=O)OCC5(C)CC5(F)F)C(=O)N4C3)nc2c1` (stereo not given in full), the pKi in assay [5] is 7.00; in assay [2] it was 8.51. Also, the pEC50 in the assay with Hepatitis C virus [1] was 8.68; in the assay with Hepatitis C virus [3] it was 9.52; in the assay on Hepatitis C virus [4] it was 8.08.
In the case of `COc1ccc2nc(C)c(O[C@@H]3C[C@H]4C(=O)N[C@]5(C(=O)NS(=O)(=O)C6(C)CC6)C[C@H]5/C=C/CCCCC[C@H](NC(=O)OCC5(C)CC5)C(=O)N4C3)nc2c1`, the pEC50 was 8.42 with Hepatitis C virus [1], 9.10 with Hepatitis C virus [3] and 8.07 with Hepatitis C virus [4]. The compound also showed a pKi in assay [2] of 9.15.
The corresponding values for `COc1ccc2nc(O[C@@H]3C[C@H]4C(=O)N[C@]5(C(=O)NS(=O)(=O)C6(C)CC6)C[C@H]5/C=C/CCCCC[C@H](NC(=O)OC5CC(F)(F)C5)C(=O)N4C3)c(C(F)(F)F)nc2c1` are 8.16, 8.49, 7.46 and 7.96.
The corresponding values for `COc1ccc2nc(O[C@@H]3C[C@H]4C(=O)N[C@]5(C(=O)NS(=O)(=O)C6(C)CC6)C[C@H]5/C=C/CCCCC[C@H](NC(=O)OCC(C)C)C(=O)N4C3)c(C(F)(F)F)nc2c1` are 7.82, 8.32, 7.04 and 8.40.
With `COc1ccc2nc(O[C@@H]3C[C@H]4C(=O)N[C@]5(C(=O)NS(=O)(=O)C6(C)CC6)C[C@H]5/C=C/CCCCC[C@H](NC(=O)O[C@H](C)C(C)C)C(=O)N4C3)c(C(F)(F)F)nc2c1`, the pEC50 in the assay on Hepatitis C virus [1] was 8.20; in the assay with Hepatitis C virus [3] it was 8.68; in the assay with Hepatitis C virus [4], 7.35. In assay [2], this compound showed a pKi of 8.52.
Turning to `COc1ccc2nc(C)c(O[C@@H]3C[C@H]4C(=O)N[C@]5(C(=O)NS(=O)(=O)C6(C)CC6)C[C@H]5/C=C/CCCCC[C@H](NC(=O)O[C@H](C)C5CC5)C(=O)N4C3)nc2c1`, the figures for the pEC50 in the assay with Hepatitis C virus [1], with Hepatitis C virus [3] and in the assay with Hepatitis C virus [4] were 8.43, 9.52 and 7.96, respectively. This compound also had a pKi in assay [2] of 8.82.
Turning to `COc1ccc2nc(C)c(O[C@@H]3C[C@H]4C(=O)N[C@]5(C(=O)NS(=O)(=O)C6(C)CC6)C[C@H]5/C=C/CCCCC[C@H](NC(=O)OC5CCC5)C(=O)N4C3)nc2c1`, the pKi was 6.96 in assay [5] and 9.52 in assay [2]. Besides, the values for the pEC50 in the assay with Hepatitis C virus [1], in the assay on Hepatitis C virus [3] and with Hepatitis C virus [4] were 8.57, 10.00 and 8.47, respectively.

The pEC50 is −log10 of the EC50, conventionally taken in molar units. What is called pKi is the negative decadic logarithm of the Ki, by convention in mol/L. Read a low pKi as a large Ki.
